This is an account of results in ChEMBL document CHEMBL2401698 (J Med Chem, 2013).

Test [1] concerns the target T1, Adenosine receptor A1 (Mus musculus) (UniProt Q60612).
T1 sequence (whole entry): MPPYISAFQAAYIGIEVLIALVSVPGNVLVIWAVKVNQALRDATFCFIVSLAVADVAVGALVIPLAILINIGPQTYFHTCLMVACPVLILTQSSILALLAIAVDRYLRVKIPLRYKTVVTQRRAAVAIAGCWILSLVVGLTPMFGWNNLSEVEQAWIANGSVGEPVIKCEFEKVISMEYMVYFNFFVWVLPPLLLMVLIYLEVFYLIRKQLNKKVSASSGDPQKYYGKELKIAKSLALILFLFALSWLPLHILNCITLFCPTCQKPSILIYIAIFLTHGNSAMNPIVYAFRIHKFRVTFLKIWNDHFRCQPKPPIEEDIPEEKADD
The test can be described thus: Displacement of [125I]N6-(4-amino-3-iodobenzyl)adenosine-5'-N-methyluronamide from mouse adenosine A1 receptor expressed in HEK293 cell membranes at 10 uM after 60 mins by liquid scintillation counting analysis relative to control. In general terms: Loss of bound radioactivity is the signal in a displacement assay; it reports binding, not function.

Test [2] concerns the target Adenosine receptor A2a (Mus musculus) (UniProt Q60613). As to the kind of experiment: Displacement of [3H]2-[p-(2-carboxyethyl)phenylethylamino]-5'-N-ethylcarboxamidoadenosine from mouse adenosine A2A receptor expressed in HEK293 cell membranes at 10 uM after 60 mins by liquid scintillation counting analysis relative to control.
For test [3], the target named is T2, Adenosine receptor A3 (Mus musculus) (UniProt Q61618).
T2 sequence (whole entry): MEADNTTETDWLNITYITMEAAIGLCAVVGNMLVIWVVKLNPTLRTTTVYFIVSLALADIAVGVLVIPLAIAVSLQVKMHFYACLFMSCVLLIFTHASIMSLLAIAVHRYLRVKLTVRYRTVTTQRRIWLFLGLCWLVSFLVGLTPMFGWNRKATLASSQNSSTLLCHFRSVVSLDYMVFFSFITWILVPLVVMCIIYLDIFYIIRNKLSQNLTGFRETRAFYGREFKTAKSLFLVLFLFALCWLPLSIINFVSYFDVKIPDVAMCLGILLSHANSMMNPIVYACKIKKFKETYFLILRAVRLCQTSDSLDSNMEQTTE
As to the kind of experiment: Displacement of [125I]N6-(4-amino-3-iodobenzyl)adenosine-5'-N-methyluronamide from mouse adenosine A3 receptor expressed in HEK293 cell membranes at 10 uM after 60 mins by liquid scintillation counting analysis relative to control.

The target in test [4] is T3, Adenosine receptor A3 (Homo sapiens) (UniProt P0DMS8).
T3 sequence (whole entry): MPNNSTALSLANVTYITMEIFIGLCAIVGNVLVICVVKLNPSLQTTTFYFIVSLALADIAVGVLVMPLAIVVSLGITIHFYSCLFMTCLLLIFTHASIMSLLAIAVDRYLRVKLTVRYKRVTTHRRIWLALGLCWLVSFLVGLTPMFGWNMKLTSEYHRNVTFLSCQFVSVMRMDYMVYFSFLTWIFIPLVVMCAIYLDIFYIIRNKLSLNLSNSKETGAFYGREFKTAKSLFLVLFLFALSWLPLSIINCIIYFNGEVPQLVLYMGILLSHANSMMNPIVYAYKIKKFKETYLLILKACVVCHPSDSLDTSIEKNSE
As to the kind of experiment: Activity at human adenosine A3 receptor expressed in CHO cell membranes assessed as inhibition of forskolin-stimulated cAMP production at 10 uM preincubated for 30 mins prior to forskolin-treatment measured after 15 mins by ELISA relative to 5'-N-ethylcarboxamidoadenosine. Type of test: functional, cell-based. Put shortly:
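Whole CHO cells stably expressing hA3AR, plated 24 h, washed with DMEM/50 mM HEPES pH 7.4. […] Forskolin (10 μM) then added for 15 min. Lysed in 0.1 M HCl; cAMP by enzyme immunoassay at 450 nm. Efficacy as % of reference maximum; mean ± SEM, n = 3–5.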
Background: cAMP levels reflect the balance of adenylyl cyclase and phosphodiesterase activity.

Test [5] concerns the target Adenosine receptor A2a (Homo sapiens) (UniProt P29274). As to the kind of experiment: Displacement of [3H]2-[p-(2-carboxyethyl)phenylethylamino]-5'-N-ethylcarboxamidoadenosine from human adenosine A2A receptor expressed in HEK293 cell membranes at 10 uM after 60 mins by liquid scintillation counting analysis relative to control.
For test [6], the target named is T4, Adenosine receptor A1 (Homo sapiens) (UniProt P30542).
T4 sequence (whole entry): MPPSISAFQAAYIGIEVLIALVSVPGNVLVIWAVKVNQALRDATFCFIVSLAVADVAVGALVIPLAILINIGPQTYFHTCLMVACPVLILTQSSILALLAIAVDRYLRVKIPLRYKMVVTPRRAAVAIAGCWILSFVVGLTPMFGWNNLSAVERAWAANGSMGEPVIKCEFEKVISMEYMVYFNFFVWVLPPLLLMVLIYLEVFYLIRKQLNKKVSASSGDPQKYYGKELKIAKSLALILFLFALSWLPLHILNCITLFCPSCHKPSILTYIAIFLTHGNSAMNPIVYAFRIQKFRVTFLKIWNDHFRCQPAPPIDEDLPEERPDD
As to the kind of experiment: Displacement of [3H]N6-R-phenylisopropyladenosine from human adenosine A1 receptor expressed in CHO cell membranes at 10 uM after 60 mins by liquid scintillation counting analysis relative to control.

Test [7] relates to Mus musculus. As to the kind of experiment: Antiallodynic activity in CD-1 mouse chronic constriction injury-induced neuropathic pain model assessed as reversal of mechanoallodynia at 3 micromol/kg, ip at 1 hr post-treatment. Type of test: functional, organism-based. The method, boiled down:
(§1)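 Male CD-1 mice (25–30 g) with chronic constriction injury of left sciatic nerve under isoflurane. At peak mechanoallodynia on day 7, given 3 μmol/kg ip in 5% DMSO/saline, or vehicle; n = 6. Paw withdrawal thresholds (g) measured on ipsilateral and contralateral paws over time. Experimenters blinded.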

In a further test the target is T5, Adenosine receptor A3 (Mus musculus, UniProt Q61618).
T5 sequence (Q61618 whole entry): T2 sequence (whole entry)
The test can be described thus: Agonist activity at mouse adenosine A3 receptor expressed in HEK293 cell membranes assessed as inhibition of forskolin-stimulated cAMP production preincubated for 30 mins prior to forskolin-treatment measured after 15 mins by ELISA. The class given is functional, cell-based.

In test [8] the target is T2, Adenosine receptor A3 (Mus musculus). The test can be described thus: Agonist activity at mouse adenosine A3 receptor expressed in HEK293 cell membranes assessed as inhibition of forskolin-stimulated cAMP production preincubated for 30 mins prior to forskolin-treatment measured after 15 mins by ELISA relative to control. The class given is functional, cell-based.
The target is the same in test [9]. As to the kind of experiment: Activity at mouse adenosine A3 receptor expressed in HEK293 cell membranes assessed as inhibition of forskolin-stimulated cAMP production preincubated for 30 mins prior to forskolin-treatment measured after 15 mins by ELISA relative to 2-chloro-N6-(3-iodobenzyl)adenosine-5'-N-methyluronamide. The class given is functional, cell-based.

Test [10] relates to Mus musculus. The test can be described thus: Antiallodynic activity in adenosine A3 receptor knockout C57BL/6J mouse chronic constriction injury-induced neuropathic pain model assessed as reversal of mechanoallodynia at 3 micromol/kg, ip measured 1 to 5 hrs post-treatment.
In test [11] the target is T6, Adenosine receptor A1 (Mus musculus, UniProt Q60612).
T6 sequence (Q60612 whole entry): T1 sequence (whole entry)
The test can be described thus: Partial agonist activity at mouse adenosine A1 receptor expressed in HEK293 cell membranes assessed as inhibition of forskolin-stimulated cAMP production preincubated for 30 mins prior to forskolin-treatment measured after 15 mins by ELISA. The class given is functional, cell-based.

The test system of test [12] is Mus musculus. The test can be described thus: Antiallodynic activity in CD-1 mouse chronic constriction injury-induced neuropathic pain model assessed as effect on contralateral paw withdrawal threshold at 3 micromol/kg, ip. Type of test: functional, organism-based. The method, boiled down: as §1
The target in test [13] is T6, Adenosine receptor A1. As to the kind of experiment: Agonist activity at mouse adenosine A1 receptor expressed in HEK293 cell membranes assessed as inhibition of forskolin-stimulated cAMP production preincubated for 30 mins prior to forskolin-treatment measured after 15 mins by ELISA. Type of test: functional, cell-based.
Test [14] concerns the target Adenosine receptors; A1 & A3 (Homo sapiens) (UniProt P30542+P0DMS8). As to the kind of experiment: Selectivity ratio of Ki for human adenosine A1 receptor to Ki for human adenosine A3 receptor.
The test system of test [15] is Mus musculus. The test can be described thus: Antiallodynic activity in CD-1 mouse chronic constriction injury-induced neuropathic pain model assessed as reversal of mechanoallodynia at 3 micromol/kg, ip measured 1 to 5 hrs post-treatment in presence of MRS1523. The class given is functional, organism-based.
The species entered for test [16] is Mus musculus. As to the kind of experiment: Selectivity ratio of Ki for mouse adenosine A2A receptor to Ki for mouse adenosine A3 receptor.
In a further test the test system is CHO. The test can be described thus: Selectivity ratio of Ki for human adenosine A2A receptor expressed in HEK293 cell membranes to Ki for human adenosine A3 receptor expressed in CHO cell membranes. Type of test: cell-based.
Test [17] has as its target T1, Adenosine receptor A1 (Mus musculus). The test can be described thus: Agonist activity at mouse adenosine A1 receptor expressed in HEK293 cell membranes assessed as inhibition of forskolin-stimulated cAMP production up to 10 uM […] measured after 15 mins […]. Type of test: functional, cell-based. Put shortly:
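2 × 10^5 cells/tube coincubated with forskolin (10 μM) and ligand, up to 10 μM, for 15 min at 37 °C. Stopped with 1 N HCl; cAMP by competitive binding assay. Full agonist 44 as reference; sigmoidal fit; mean ± SEM, n = 4–7.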

Test [18] is filed under the species Mus musculus. As to the kind of experiment: Selectivity ratio of Ki for mouse adenosine A1 receptor to Ki for mouse adenosine A3 receptor.

The source made the active and inactive calls.

Chain of Adenosine receptor A2a (Mus musculus) (Q60613 whole entry): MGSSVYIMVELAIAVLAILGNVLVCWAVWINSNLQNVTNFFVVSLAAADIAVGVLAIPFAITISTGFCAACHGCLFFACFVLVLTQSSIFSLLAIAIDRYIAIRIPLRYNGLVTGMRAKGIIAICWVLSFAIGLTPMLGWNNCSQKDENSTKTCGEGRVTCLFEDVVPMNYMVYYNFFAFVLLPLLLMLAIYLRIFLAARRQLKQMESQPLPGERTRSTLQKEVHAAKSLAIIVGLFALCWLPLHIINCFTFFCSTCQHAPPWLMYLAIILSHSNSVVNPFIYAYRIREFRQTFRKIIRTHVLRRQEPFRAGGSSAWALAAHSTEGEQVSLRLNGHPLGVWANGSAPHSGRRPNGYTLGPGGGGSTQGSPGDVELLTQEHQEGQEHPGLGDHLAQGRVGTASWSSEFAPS
Chain of Adenosine receptor A2a (Homo sapiens) (P29274 whole entry): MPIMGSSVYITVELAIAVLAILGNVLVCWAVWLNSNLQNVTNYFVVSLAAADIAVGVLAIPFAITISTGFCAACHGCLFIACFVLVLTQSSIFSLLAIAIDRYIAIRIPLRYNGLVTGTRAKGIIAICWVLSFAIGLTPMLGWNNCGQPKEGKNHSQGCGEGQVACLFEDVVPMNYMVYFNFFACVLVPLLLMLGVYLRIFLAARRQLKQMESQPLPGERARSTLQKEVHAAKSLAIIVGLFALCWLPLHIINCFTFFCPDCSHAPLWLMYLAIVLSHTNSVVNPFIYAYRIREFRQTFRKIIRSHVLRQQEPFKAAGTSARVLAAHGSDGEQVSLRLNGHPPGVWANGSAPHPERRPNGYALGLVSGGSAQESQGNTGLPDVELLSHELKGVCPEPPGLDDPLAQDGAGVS

In the case of `CCNc1nc(C#Cc2ccccc2)nc2c1ncn2[C@H]1[C@H](O)[C@H](O)[C@@H]2C[C@@H]21`, the inhibition in test [1] and in [2] was 49% throughout.

As to `O[C@@H]1[C@H](O)[C@@H]2C[C@@H]2[C@H]1n1cnc2c(NCC(c3ccccc3)c3ccccc3)nc(C#Cc3ccccc3Cl)nc21`, the inhibition (in general, the drop in the measured response relative to a control, in per cent) in test [1] is 23%; in test [2], 16%; in [3], 54%.

For `O=S(=O)(O)c1ccc(CCNc2nc(C#Cc3ccccc3)nc3c2ncn3[C@H]2[C@H](O)[C@H](O)[C@@H]3C[C@@H]32)cc1`, the inhibition is 18% in [1], 1% in test [2], 15% in test [5] and 10% in [6]. Moreover, in test [4], the Efficacy stood at 7.2%.

Take `CNC(=O)[C@@]12C[C@@H]1[C@@H](n1cnc3c(NCc4cccc(Cl)c4)nc(C#Cc4ccc(S(=O)(=O)O)cc4)nc31)[C@H](O)[C@@H]2O`: the outcome in the test on Mus musculus [7] and in the test on Mus musculus [10] was Active. The inhibition in [2] came to 14%; in test [5] it was 23%. In addition, the EC50 (as a rule, the concentration that produces a half-maximal response) came to 13 nM on Adenosine receptor A3 and 495 nM on Adenosine receptor A1 [11]. For the same molecule, the Efficacy in test [4] worked out at 96.8%; in test [9], 95.7%. In test [8], the Emax (as a rule, the greatest response seen or fitted, relative to the assay's reference) turned out to be 45%. Moreover, the result with Mus musculus [12] was inactive.

For the molecule `OC[C@H]1O[C@@H](n2cnc3c(NC4CCCC4)nc(Cl)nc32)[C@H](O)[C@@H]1O`, the EC50 at Adenosine receptor A1 [13] amounted to 17.7 nM.

As for `CNC(=O)[C@@]12C[C@@H]1[C@@H](n1cnc3c(NCc4cccc(Cl)c4)nc(C#Cc4cccc(S(=O)(=O)O)c4)nc31)[C@H](O)[C@@H]2O`, the outcome in the test on Mus musculus [7] and with Mus musculus [15] was Active. Besides, the Ratio Ki in test [14] is above 10000; in the test listed under Mus musculus [16], above 1000; with CHO, above 10000; in the test listed under Mus musculus [18], above 1000. For the same molecule, the inhibition in test [1] was 15%; in test [2], 1%; in [5], 7%; in [6], 16%. Further, on Adenosine receptor A3, the half-maximal effective concentration (EC50) was determined as 2.6 nM. Moreover, the results for the Efficacy in test [4] and in test [9] were 98.2% and 89.3%, respectively. Further, the Emax in [8] worked out at 50%. For the same molecule, the inhibition entry in test [17] is “inactive”. In addition, the result with Mus musculus [10] and in the test with Mus musculus [12] was inactive.

In the case of `CCNc1nc(C#Cc2ccccc2Cl)nc2c1ncn2[C@H]1[C@H](O)[C@H](O)[C@@H]2C[C@@H]21`, the inhibition was determined as 47% in test [1], 11% in test [2] and 50% in test [3].

As to `CNc1nc(C#Cc2ccccc2)nc2c1ncn2[C@H]1[C@H](O)[C@H](O)[C@@H]2C[C@@H]21`, in test [2], the inhibition stood at 8%.

On to `CNC(=O)[C@H]1O[C@@H](n2cnc3c(NCc4cccc(I)c4)nc(Cl)nc32)[C@H](O)[C@@H]1O`, for which the Emax in [8] was 41%.

`CNC(=O)[C@@]12C[C@@H]1[C@@H](n1cnc3c(NCCc4ccc(S(=O)(=O)O)cc4)nc(C#Cc4ccccc4)nc31)[C@H](O)[C@@H]2O`: the inhibition in test [1] is 7%; in test [2], 0%; in [5] it was 1%; in [6], 9%. In test [4], the Efficacy was found to be 93.8%.

As for `CNC(=O)[C@@]12C[C@@H]1[C@@H](n1cnc3c(NCCc4ccccc4)nc(C#Cc4ccccc4)nc31)[C@H](O)[C@@H]2O`, the inhibition in test [1] was determined as 25%; in test [2], 1%; in test [5], 32%; in test [6], 11%. Further, the concentration for a half-maximal effect (EC50) on Adenosine receptor A3 was 3.33 nM. Further, the Efficacy in test [4] turned out to be 105%; in [9] it was 115%. In addition, the maximal response (Emax) in [8] was 47%.

Turning to `O[C@@H]1[C@H](O)[C@@H]2C[C@@H]2[C@H]1n1cnc2c(NCc3cccc(Cl)c3)nc(C#Cc3ccc(-c4ccccc4)cc3)nc21`, the inhibition in test [2] is 0%.
